The record followed here is the RNAGym collection of RNA variant scans (doi:10.1002/anie.201605470).

B1: Osa-1-4 twister ribozyme (parent)
chain: CCGCCUAACACUGCCAAUGCCGGUCCCAAGCCCGGAUAAAAGUGGAGGGGGCGG

The variants in this data set derive from B1. In words: self-cleavage, relative activity (ratio to wild type); higher = more cleavage; co-transcriptional. An outline of the steps: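 A DNA template for a 54-nucleotide Oryza sativa twister ribozyme was synthesised with 97 % wild-type base and 1 % of each other base at the 48 positions downstream of the cleavage site. It was transcribed in vitro for 2 h at 37 °C, allowing co-transcriptional self-cleavage, then reverse-transcribed with a template-switching oligonucleotide, PCR-amplified and deep-sequenced. Cleavage status was scored from reads with or without upstream sequence. Relative activity is fraction cleaved normalised to wild type.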
On to A10U U12C, for which the self-cleavage was found to be 0.02. In the case of A10U U12G it was 0.02; in that of A10U U12A, 0.05; in that of C11U G45A, 0.09.

As for C11U G45U, the self-cleavage worked out at 0.09. Take C11U G45C: the self-cleavage came to 0.06. On to A10U G35A, for which the self-cleavage turned out to be 0.06. The value for A10U G35C was 0.03; that for A10U G35U was 0.04; that for C11U C25G was 0.05. With C11U C25A, the self-cleavage turned out to be 0.08. In the case of C11U C25U, the self-cleavage is 0.52. The value for C11A U37A was 0.48; that for C11A U37G was 0.81. As to C11A U37C, the self-cleavage worked out at 0.88. As to C11U C32U, the self-cleavage was 0.07. The value for C11U C32G was 0.08; that for C11U C32A was 0.06. With C11G C27G, the self-cleavage turned out to be 0.03. In the case of C11G C27U it was 0.06. With C11G C27A, the self-cleavage came out at 0.07. For A10U U43C, the self-cleavage turned out to be 0.03. In the case of A10U U43G it was 0.59; in that of A10U U43A, 0.79. In the case of C11A C26U it was 0.21; in that of C11A C26G, 0.06. Regarding C11A C26A, the self-cleavage is 0.06.

As to A10U G49C, the self-cleavage turned out to be 0.01. As to A10U G49A, the self-cleavage was 0.04.

Turning to A10U G49U, the self-cleavage came out at 0.02.

With A10U U18A, the self-cleavage came out at 0.03. The value for A10U U18G was 0.07; that for A10U U18C was 0.05; that for C11U C14A was 0.07. With C11U C14U, the self-cleavage was found to be 0.17. In the case of C11U C14G it was 0.09; in that of C11A G48C, 0.05; in that of C11A G48U, 0.05. In the case of C11A G48A it was 0.05; in that of C11G C14G, 0.06; in that of C11G C14A, 0.05. The value for C11G C14U was 0.13; that for A10U G48U was 0.01. As for A10U G48C, the self-cleavage was determined as 0.01. In the case of A10U G48A it was 0.02; in that of C11G C31U, 0.08.

For the variant C11G C31G, the self-cleavage amounted to 0.04. In the case of C11G C31A, the self-cleavage came out at 0.03.

Turning to C11A C21G, the self-cleavage is 0.07.

On to C11A C21U, for which the self-cleavage came out at 0.71. C11A C21A: the self-cleavage was determined as 0.14. In the case of C11A C15A it was 0.12. In the case of C11A C15G, the self-cleavage was determined as 0.1. For C11A C15U, the self-cleavage is 0.07. Consider C11A G22U, for which the self-cleavage worked out at 0.07. Turning to C11A G22A, the self-cleavage stood at 0.24. The value for C11A G22C was 0.04. Take C11A C20A: the self-cleavage came out at 0.62. As for C11A C20G, the self-cleavage worked out at 0.06. In the case of C11A C20U it was 0.66. The value for C11A U18C was 0.43; that for C11A U18A was 0.67; that for C11A U18G was 0.64. The value for C11G G54U was 0.36. Take C11G G54A: the self-cleavage stood at 0.3. On to C11G G54C, for which the self-cleavage turned out to be 0.32. In the case of C11G G22C it was 0.04; in that of C11G G22A, 0.07; in that of C11G G22U, 0.03. For A10U G54C, the self-cleavage worked out at 0.04. As to A10U G54U, the self-cleavage was 0.21. Regarding A10U G54A, the self-cleavage worked out at 0.06. In the case of C11A C9G it was 0.19; in that of C11A C9U, 0.4. Consider C11A C9A, for which the self-cleavage is 0.33. Take C11U C27U: the self-cleavage was 0.12. The value for C11U C27A was 0.14.

Take C11U C27G: the self-cleavage was 0.06. In the case of C11U C33A it was 0.07; in that of C11U C33U, 0.51; in that of C11U C33G, 0.06. As to C11A C25A, the self-cleavage is 0.11. For the variant C11A C25U, the self-cleavage was 0.18.

In the case of C11A C25G, the self-cleavage came out at 0.05. Take C11A G42C: the self-cleavage came out at 0.83.

With C11A G42A, the self-cleavage worked out at 0.76. The value for C11A G42U was 0.73; that for C11G C21U was 0.39; that for C11G C21A was 0.06. For C11G C21G, the self-cleavage came out at 0.04. As to C11G U12A, the self-cleavage was 0.15. Take C11G U12C: the self-cleavage amounted to 0.08.

For C11G U12G, the self-cleavage was 0.08. In the case of C11U G34A it was 0.39; in that of C11U G34U, 0.19; in that of C11U G34C, 0.08.

Consider C11U G23C, for which the self-cleavage stood at 0.04. The value for C11U G23A was 0.1; that for C11U G23U was 0.05; that for C11A G35A was 0.4. As for C11A G35C, the self-cleavage came out at 0.09.

With C11A G35U, the self-cleavage is 0.37. In the case of C11A U12G it was 0.09. As to C11A U12A, the self-cleavage turned out to be 0.09.

C11A U12C: the self-cleavage was found to be 0.14. Regarding C11G C15G, the self-cleavage was 0.1.

As for C11G C15U, the self-cleavage worked out at 0.08.

For C11G C15A, the self-cleavage is 0.09. In the case of C11A G50U it was 0.77. On to C11A G50A, for which the self-cleavage was determined as 0.3. Regarding C11A G50C, the self-cleavage came out at 0.57.

Regarding C11A C52A, the self-cleavage came out at 0.63.

Turning to C11A C52G, the self-cleavage came out at 0.74. Turning to C11A C52U, the self-cleavage is 0.9. In the case of C11G C9G it was 0.19; in that of C11G C9A, 0.09. In the case of C11G C9U it was 0.07. Regarding C11A C31G, the self-cleavage amounted to 0.06. In the case of C11A C31U it was 0.09. In the case of C11A C31A it was 0.05. In the case of C11A G45A it was 0.06; in that of C11A G45U, 0.06; in that of C11A G45C, 0.04. On to C11G C25A, for which the self-cleavage was 0.04. The value for C11G C25U was 0.18; that for C11G C25G was 0.04; that for C11G G53A was 0.17. The value for C11G G53C was 0.04; that for C11G G53U was 0.07. Consider C11G U24A, for which the self-cleavage is 0.04. The value for C11G U24C was 0.04; that for C11G U24G was 0.04; that for C11A G53C was 0.04. Turning to C11A G53A, the self-cleavage worked out at 0.49. C11A G53U: the self-cleavage turned out to be 0.09. Regarding C11G C20A, the self-cleavage came out at 0.4. In the case of C11G C20U it was 0.5; in that of C11G C20G, 0.04. In the case of C11U G35A it was 0.65; in that of C11U G35C, 0.18; in that of C11U G35U, 0.69. In the case of C11A G23C, the self-cleavage amounted to 0.03.

As to C11A G23U, the self-cleavage is 0.03.

Regarding C11A G23A, the self-cleavage is 0.07. The value for C11A U43A was 0.76. In the case of C11A U43G it was 0.56; in that of C11A U43C, 0.1.

For the variant C11G U37G, the self-cleavage came out at 0.71.

Turning to C11G U37C, the self-cleavage is 0.69. On to C11G U37A, for which the self-cleavage is 0.38.

Regarding C11G G30C, the self-cleavage came out at 0.04. Turning to C11G G30A, the self-cleavage came out at 0.03. On to C11G G30U, for which the self-cleavage was 0.02. The value for C11G G19A was 0.08.

With C11G G19U, the self-cleavage was determined as 0.05. In the case of C11G G19C, the self-cleavage was determined as 0.03. Turning to C11U G22C, the self-cleavage amounted to 0.04. Consider C11U G22A, for which the self-cleavage stood at 0.59.

Consider C11U G22U, for which the self-cleavage was 0.22. Take C11G G13U: the self-cleavage is 0.03.

As to C11G G13A, the self-cleavage was 0.06. On to C11G G13C, for which the self-cleavage amounted to 0.02.

For C11U G49A, the self-cleavage was determined as 0.09. The value for A10U G51C was 0.02.

In the case of A10U G51A, the self-cleavage was determined as 0.04.

Consider A10U G51U, for which the self-cleavage was found to be 0.03. The value for C11G G42A was 0.75.
